# Experimental data pooled from the literature.
# Each line is one published result; the experiments were not run side by side.
SMILES,organism,assay,test system,setting,quantity,value
CC1(C)S[C@@H]2[C@H](NC(=O)[C@H](N)c3ccccc3)C(=O)N2[C@H]1C(=O)O,Enterococcus faecium,"microbial growth, broth dilution",ATCC19434,12 h,MIC,0.5 µg/mL
C/C(=N\C(=N)/N=C(\C)c1c(O)c2ccccc2oc1=O)c1c(O)c2ccccc2oc1=O,Penicillium verrucosum,"microbial growth, broth dilution",,48 h,MIC,125 µg/mL
CN1CCC(Nc2ncnc3ccc(-c4cccc(N5CCOCC5)c4)cc23)CC1,Trypanosoma brucei,"parasite growth, SYBR Green",,48 h,GI50,4.7 µM
OC(Cn1cncn1)(Cn1cncn1)c1ccc(F)cc1F,Candida albicans,"microbial growth, broth dilution",58288,48 h,MIC,8 µM
CC[C@H]1OC(=O)[C@H](C)[C@@H](O[C@H]2C[C@@](C)(OC)[C@@H](O)[C@H](C)O2)[C@H](C)[C@@H](O[C@@H]2O[C@H](C)C[C@H](N(C)C)[C@H]2O)[C@](C)(O)C[C@@H](C)/C(=N\OCOCCOC)[C@H](C)[C@@H](O)[C@]1(C)O,Enterococcus faecium,microbial growth,,clinical isolate,MIC90,> 128 µg/mL
O=c1[nH]c(CCl)nc2scc(-c3cccc(F)c3)c12,Trypanosoma brucei,"parasite growth, ATP luminescence",,24 h,EC50,1.3 µM
CCOC(=O)c1cnc2c([N+](=O)[O-])cc(C(F)(F)F)cc2c1NC1CC1,Trypanosoma brucei,"parasite growth, resazurin",,72 h,EC50,> 10 µM
c1coc(Nc2ncnc3ccc(-c4cncc(N5CCOCC5)n4)cc23)n1,Trypanosoma brucei,"parasite growth, SYBR Green",,48 h,GI50,25 µM
O=c1[nH]c(CCl)nc2scc(-c3ccccc3F)c12,Trypanosoma brucei,"parasite growth, ATP luminescence",,24 h,EC50,1 µM
CCOC(=O)c1cnc2c([N+](=O)[O-])cc(C(F)(F)F)cc2c1NCCCN1CCOCC1,Trypanosoma brucei,"parasite growth, resazurin",,72 h,EC50,> 10 µM
O=c1[nH]c(CCl)nc2scc(-c3ccc(F)cc3)c12,Trypanosoma brucei,"parasite growth, ATP luminescence",,24 h,EC50,1.3 µM
FC(F)(F)c1cc(Nc2ncnc3ccc(-c4cccc(N5CCOCC5)c4)cc23)ccc1Cl,Trypanosoma brucei,"parasite growth, SYBR Green",GAMBIENSE,,GI50,0.25 µM
C/C(=N\N=C(/C)c1c(O)c2ccccc2oc1=O)c1c(O)c2ccccc2oc1=O,Penicillium verrucosum,"microbial growth, broth dilution",,48 h,MIC,62.5 µg/mL
CC(=O)N1CCN(c2ccc(OCC3COC(Cn4ccnc4)(c4ccc(Cl)cc4Cl)O3)cc2)CC1 (stereo not drawn),Candida albicans,"microbial growth, broth dilution",56452,48 h,MIC,2 µM
c1cc(-c2ccc3ncnc(Nc4ncco4)c3c2)cc(N2C[C@H]3C[C@@H]2CO3)c1,Trypanosoma brucei,"parasite growth, SYBR Green",,48 h,GI50,2.1 µM
C/C(=N\c1nc(N)nc(/N=C(\C)c2c(O)c3ccccc3oc2=O)n1)c1c(O)c2ccccc2oc1=O,Penicillium verrucosum,"microbial growth, broth dilution",,48 h,MIC,7.81 µg/mL
O=[N+]([O-])c1ccc(Nc2ncnc3ccc(-c4cccc(N5CCOCC5)c4)cc23)cc1C(F)(F)F,Trypanosoma brucei,"parasite growth, SYBR Green",GAMBIENSE,,GI50,0.013 µM
C/C(=N\C1CCCCC1/N=C(\C)c1c(O)c2ccccc2oc1=O)c1c(O)c2ccccc2oc1=O (stereo not drawn),Penicillium verrucosum,"microbial growth, broth dilution",,48 h,MIC,62.5 µg/mL
Cn1cc(Nc2ncnc3ccc(-c4cccc(N5CCOCC5)c4)cc23)cn1,Trypanosoma brucei,"parasite growth, SYBR Green",,48 h,GI50,0.25 µM
C[C@@H]1[C@H](O)[C@@H](C)/C=C/C=C/C=C/C=C/C=C/C=C/C=C/[C@H](O[C@@H]2O[C@H](C)[C@@H](O)[C@H](N)[C@@H]2O)C[C@@H]2O[C@](O)(C[C@@H](O)C[C@@H](O)[C@H](O)CC[C@@H](O)C[C@@H](O)CC(=O)O[C@H]1C)C[C@H](O)[C@H]2C(=O)O,Candida albicans,"microbial growth, broth dilution",CGMCC2,48 h,MIC,< 0.25 µM
O=c1[nH]c(CCl)nc2scc(-c3ccc(C(F)(F)F)cc3)c12,Trypanosoma brucei,"parasite growth, ATP luminescence",,48 h,EC50,2.5 µM
CC1(C)S[C@@H]2[C@H](NC(=O)[C@H](N)c3ccccc3)C(=O)N2[C@H]1C(=O)O,Enterococcus faecium,microbial growth,,clinical isolate,MIC50,128 µg/mL
Cc1c2c(nn1C)CSCc1cc(n(C)n1)CSc1cc(c3ccccc3c1)OCCCc1c(C(=O)O)n(C)c3c-2c(Cl)ccc13,Enterococcus faecium,"microbial growth, broth dilution",,clinical isolate,MIC90,25 µM
c1cc(-c2ccc3ncnc(Nc4ncco4)c3c2)nc(N2CCOCC2)c1,Trypanosoma brucei,"parasite growth, SYBR Green",GAMBIENSE,,GI50,2.4 µM
C=C[C@]1(C)C[C@@H](OC(=O)CS[C@@H]2C[C@H]3CC[C@@H](C2)N3C)[C@]2(C)[C@H](C)CC[C@]3(CCC(=O)[C@H]32)[C@@H](C)[C@@H]1O,Enterococcus faecium,microbial growth,,clinical isolate,MIC90,128 µg/mL
c1cc(-c2ccc3ncnc(Nc4ncco4)c3c2)nc(N2C[C@H]3C[C@@H]2CO3)n1,Trypanosoma brucei,"parasite growth, SYBR Green",,48 h,GI50,4.7 µM
C/C(=N\C(=O)/N=C(\C)c1c(O)c2ccccc2oc1=O)c1c(O)c2ccccc2oc1=O,Penicillium verrucosum,"microbial growth, broth dilution",,48 h,MIC,62.5 µg/mL
